The source made the active and inactive calls. No cut-off for these calls is given here.
Key:
[1] = test system: Mus musculus; experiment: Anticonvulsant activity in albino CF1 mouse assessed as protection against maximal electroshock-induced seizures at 30 mg/kg, ip after 4 hrs; assay type: functional, organism-based; set-up: dose 30 mg/kg
How it was run: (§1)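 Mice dosed ip at 30, 100 or 300 mg/kg, then tested 0.5 h and 4 h after administration in the MES or scMet test. Protection was recorded as animals protected over animals tested. Neurotoxicity was recorded as motor impairment or sedation, as animals affected over animals tested.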

[2] = test system: Mus musculus; experiment: Anticonvulsant activity in albino CF1 mouse assessed as protection against subcutaneous metrazol-induced seizures at 100 mg/kg, ip after 4 hrs; assay type: functional, organism-based; set-up: dose 100 mg/kg; how it was run: as §1
[3] = test system: Mus musculus; experiment: Anticonvulsant activity in albino CF1 mouse assessed as protection against maximal electroshock-induced seizures at 100 mg/kg, ip after 4 hrs; assay type: functional, organism-based; set-up: dose 100 mg/kg; how it was run: as §1
[4] = test system: Mus musculus; experiment: Anticonvulsant activity in albino CF1 mouse assessed as protection against maximal electroshock-induced seizures at 100 mg/kg, ip after 0.5 hrs; assay type: functional, organism-based; set-up: dose 100 mg/kg; how it was run: as §1
[5] = test system: Rattus norvegicus; experiment: Neurotoxicity in pilocarpine-induced status epilepticus Sprague-Dawley albino rat model assessed as minimal motor impairment at 100 mg/kg, ip after 1 hr by rotarod test; assay type: toxicity, organism-based; set-up: dose 100 mg/kg, route intraperitoneal; details: in vivo
[6] = test system: Rattus norvegicus; experiment: Anticonvulsant activity in Sprague-Dawley albino rat assessed as protection against pilocarpine-induced status epilepticus at 130 mg/kg, ip administered 0 and 30 mins after status epilepticus onset
[7] = test system: Mus musculus; experiment: Neurotoxicity in albino CF1 mouse assessed as minimal motor impairment at 30 mg/kg, ip after 4 hrs by rotarod test; assay type: toxicity, organism-based; set-up: dose 30 mg/kg, route intraperitoneal; details: in vivo; how it was run: as §1
[8] = test system: Rattus norvegicus; experiment: Neurotoxicity in pilocarpine-induced status epilepticus Sprague-Dawley albino rat model assessed as minimal motor impairment at 100 mg/kg, ip after 4 hrs by rotarod test; assay type: toxicity, organism-based; set-up: dose 100 mg/kg, route intraperitoneal; details: in vivo
[9] = test system: Mus musculus; experiment: Anticonvulsant activity in albino CF1 mouse assessed as protection against subcutaneous metrazol-induced seizures at 30 mg/kg, ip after 0.5 hrs; assay type: functional, organism-based; set-up: dose 30 mg/kg; how it was run: as §1
[10] = test system: Mus musculus; experiment: Neurotoxicity in albino CF1 mouse assessed as minimal motor impairment at 300 mg/kg, ip after 0.5 hrs by rotarod test; assay type: toxicity, organism-based; set-up: dose 300 mg/kg, route intraperitoneal; details: in vivo; how it was run: as §1
[11] = test system: Rattus norvegicus; experiment: Anticonvulsant activity in ip dosed Sprague-Dawley albino rat assessed as protection against subcutaneous metrazol-induced seizures; assay type: functional
How it was run: (§2)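 Quantitative testing: rats dosed orally or ip in MES and scMet tests, and mice dosed ip, including the 6 Hz (32 mA) psychomotor seizure test. ED50 and TD50 were reported in mg/kg with ranges in parentheses. Protective index was calculated as TD50/ED50.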

[12] = test system: Rattus norvegicus; experiment: Anticonvulsant activity in ip dosed Sprague-Dawley albino rat assessed as protection against pilocarpine-induced status epilepticus after 0.5 hrs; assay type: functional
How it was run: (§3)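 Pilocarpine status epilepticus model in rats. Number and severity of convulsive seizures were observed behaviourally.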

[13] = test system: Rattus norvegicus; experiment: Anticonvulsant activity in Sprague-Dawley albino rat assessed as protection against pilocarpine-induced status epilepticus at 65 mg/kg, ip; assay type: functional, organism-based; set-up: dose 65 mg/kg; how it was run: as §3
[14] = test system: Rattus norvegicus; experiment: Neurotoxicity in pilocarpine-induced status epilepticus Sprague-Dawley albino rat model assessed as minimal motor impairment at 30 mg/kg, ip after 4 hrs by rotarod test; assay type: toxicity, organism-based; set-up: dose 30 mg/kg, route intraperitoneal; details: in vivo
How it was run: (§4)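 Rat pilocarpine status epilepticus model: test carbamate given at 0 or 30 min after the first observed Racine stage 3 motor seizure, which marks SE onset. Neurotoxicity was scored within the same model.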

[15] = test system: Mus musculus; experiment: Neurotoxicity in albino CF1 mouse assessed as minimal motor impairment at 30 mg/kg, ip after 0.5 hrs by rotarod test; assay type: toxicity, organism-based; set-up: dose 30 mg/kg, route intraperitoneal; details: in vivo; how it was run: as §1
[16] = test system: Rattus norvegicus; experiment: Neurotoxicity in pilocarpine-induced status epilepticus Sprague-Dawley albino rat model assessed as minimal motor impairment at 30 mg/kg, ip after 0.25 hr by rotarod test; assay type: toxicity, organism-based; set-up: dose 30 mg/kg, route intraperitoneal; details: in vivo; how it was run: as §4
[17] = test system: Rattus norvegicus; experiment: Anticonvulsant activity in ip dosed Sprague-Dawley albino rat assessed as protection against maximal electroshock-induced seizures; assay type: functional; how it was run: as §2
[18] = test system: Rattus norvegicus; experiment: Anticonvulsant activity in Sprague-Dawley albino rat assessed as protection against maximal electroshock-induced seizures at 30 mg/kg, po after 4 hrs; assay type: functional, organism-based; set-up: dose 30 mg/kg
How it was run: (§5)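 Rats dosed orally. Anti-MES protection was scored as animals protected over animals tested at each time after dosing. Neurotoxicity was scored as motor impairment or sedation, as animals affected over animals tested.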

[19] = test system: Mus musculus; experiment: Protective index, ratio of TD50 for ip dosed albino CF1 mouse by rotarod test to ED50 for ip dosed albino CF1 mouse by 6 Hz psychomotor seizure test; assay type: functional
How it was run: (§6)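 Protective index calculated as TD50/ED50, with TD50 and ED50 taken from the same species and dosing route.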

[20] = Neurotoxicity in ip dosed Sprague-Dawley albino rat assessed as minimal motor impairment by rotarod test; assay type: toxicity, organism-based; details: in vivo; how it was run: as §2
[21] = test system: Mus musculus; experiment: Anticonvulsant activity in albino CF1 mouse assessed as protection against subcutaneous metrazol-induced seizures at 30 mg/kg, ip after 4 hrs; assay type: functional, organism-based; set-up: dose 30 mg/kg; how it was run: as §1
[22] = test system: Rattus norvegicus; experiment: Neurotoxicity in pilocarpine-induced status epilepticus Sprague-Dawley albino rat model assessed as minimal motor impairment at 30 mg/kg, ip after 0.5 hrs by rotarod test; assay type: toxicity, organism-based; set-up: dose 30 mg/kg, route intraperitoneal; details: in vivo; how it was run: as §4
[23] = test system: Rattus norvegicus; experiment: Neurotoxicity in pilocarpine-induced status epilepticus Sprague-Dawley albino rat model assessed as minimal motor impairment at 30 mg/kg, ip after 2 hrs by rotarod test; assay type: toxicity, organism-based; set-up: dose 30 mg/kg, route intraperitoneal; details: in vivo; how it was run: as §4
[24] = test system: Mus musculus; experiment: Anticonvulsant activity in albino CF1 mouse assessed as protection against subcutaneous metrazol-induced seizures at 300 mg/kg, ip after 0.5 hrs; assay type: functional, organism-based; set-up: dose 300 mg/kg; how it was run: as §1
[25] = test system: Mus musculus; experiment: Anticonvulsant activity in albino CF1 mouse assessed as protection against maximal electroshock-induced seizures at 300 mg/kg, ip after 0.5 hrs; assay type: functional, organism-based; set-up: dose 300 mg/kg; how it was run: as §1
[26] = test system: Rattus norvegicus; experiment: Neurotoxicity in pilocarpine-induced status epilepticus Sprague-Dawley albino rat model assessed as minimal motor impairment at 300 mg/kg, ip after 0.25 hr by rotarod test; assay type: toxicity, organism-based; set-up: dose 300 mg/kg, route intraperitoneal; details: in vivo; how it was run: as §4
[27] = test system: Rattus norvegicus; experiment: Neurotoxicity in Sprague-Dawley albino rat assessed as minimal motor impairment at 30 mg/kg, po by rotarod test; assay type: toxicity, organism-based; set-up: dose 30 mg/kg, route oral; details: in vivo; how it was run: as §5
[28] = test system: Rattus norvegicus; experiment: Protective index, ratio of TD50 for po dosed Sprague-Dawley albino rat by rotarod test to ED50 for po dosed Sprague-Dawley albino rat by subcutaneous metrazol seizures test; assay type: functional; how it was run: as §6
[29] = test system: Mus musculus; experiment: Anticonvulsant activity in albino CF1 mouse assessed as protection against subcutaneous metrazol-induced seizures at 300 mg/kg, ip after 4 hrs; assay type: functional, organism-based; set-up: dose 300 mg/kg; how it was run: as §1
[30] = test system: Rattus norvegicus; experiment: Protective index, ratio of TD50 for ip dosed Sprague-Dawley albino rat by rotarod test to ED50 for ip dosed Sprague-Dawley albino rat by subcutaneous metrazol seizures test; assay type: functional; how it was run: as §6
[31] = test system: Mus musculus; experiment: Anticonvulsant activity in ip dosed albino CF1 mouse assessed as protection against maximal electroshock-induced seizures; assay type: functional; how it was run: as §2
[32] = test system: Rattus norvegicus; experiment: Neurotoxicity in pilocarpine-induced status epilepticus Sprague-Dawley albino rat model assessed as minimal motor impairment at 100 mg/kg, ip after 0.25 hr by rotarod test; assay type: toxicity, organism-based; set-up: dose 100 mg/kg, route intraperitoneal; details: in vivo
[33] = test system: Rattus norvegicus; experiment: Ratio of ED50 for po dosed Sprague-Dawley albino rat to ED50 for ip dosed Sprague-Dawley albino rat by maximal electroshock-induced seizure test; assay type: functional
[34] = test system: Mus musculus; experiment: Anticonvulsant activity in albino CF1 mouse assessed as protection against maximal electroshock-induced seizures at 30 mg/kg, ip after 0.5 hrs; assay type: functional, organism-based; set-up: dose 30 mg/kg; how it was run: as §1
[35] = test system: Mus musculus; experiment: Neurotoxicity in albino CF1 mouse assessed as minimal motor impairment at 100 mg/kg, ip after 4 hrs by rotarod test; assay type: toxicity, organism-based; set-up: dose 100 mg/kg, route intraperitoneal; details: in vivo; how it was run: as §1
[36] = test system: Rattus norvegicus; experiment: Neurotoxicity in pilocarpine-induced status epilepticus Sprague-Dawley albino rat model assessed as minimal motor impairment at 100 mg/kg, ip after 2 hrs by rotarod test; assay type: toxicity, organism-based; set-up: dose 100 mg/kg, route intraperitoneal; details: in vivo
[37] = test system: Mus musculus; experiment: Anticonvulsant activity in albino CF1 mouse assessed as protection against subcutaneous metrazol-induced seizures at 100 mg/kg, ip after 0.5 hrs; assay type: functional, organism-based; set-up: dose 100 mg/kg; how it was run: as §1

## CCC(COC(N)=O)C(C)C (racemic)
[1]
  Activity: inactive
[2]
  Activity: inactive
[3]
  Activity: inactive
[4]
  Activity: inactive
[5]
  Activity: Non-toxic
[6]
  Activity: Active
[7]
  Activity: Non-toxic
[8]
  Activity: Non-toxic
[9]
  Activity: inactive
[10]
  Activity: Toxic
[11]
  ED50: 19 mg/kg
[12]
  ED50: 81 mg/kg
  ED97: 114 mg/kg
[13]
  Activity: Active
[14]
  Activity: Non-toxic
[15]
  Activity: Non-toxic
[16]
  Activity: Non-toxic
[17]
  ED50: 16 mg/kg
[18]
  Activity: inactive
[19]
  Ratio TD50/ED50: 4.4
[20]
  TD50: 58 mg/kg
[21]
  Activity: inactive
[22]
  Activity: Non-toxic
[23]
  Activity: Non-toxic
[24]
  Activity: Active
[25]
  Activity: Active
[26]
  Activity: Toxic
[27]
  Activity: Non-toxic
[28]
  Ratio TD50/ED50: 14
[29]
  Activity: inactive
[30]
  Ratio TD50/ED50: 1.3
[31]
  ED50: 103 mg/kg
[32]
  Activity: Toxic
[33]
  Ratio ED50: 4
[34]
  Activity: inactive
[35]
  Activity: Non-toxic
[36]
  Activity: Non-toxic
[37]
  Activity: inactive
